The text below walks through data of PubChem BioAssay.

Structures are written as SMILES. Active and inactive are the calls of the source.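 How the source made its calls, unless noted: active means a full or partial loss of lipid-probe fluorescence in the fish gall bladder, intestine or both, judged by eye; inactive means no fluorescence loss, or compound toxic to the fish.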

Assay [1] can be described thus: inhibitors of TNFa-induced NFkB p65 translocation, primary screen, imaging, HUVEC, MLSMR starter and 10KST1 sets (AID 438;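 active means inhibition above 20% together with a positive visual image hit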;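 further: compound added about 3h40 before a 20 min TNFalpha stimulation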;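 on inhibition: signal is the nuclear over cytoplasmic p65 intensity ratio per well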). Conditions: HUVEC TNFa-induced p65 nuclear translocation; cell count: measured here: nuclei count (cytotoxicity indicator), at 2.08 µM unless noted; inhibition: at 2 µM, stronger effect = higher value unless noted.
Assay [2] in a line: inhibitors of E-selectin induction by TNFa, primary screen, imaging, HUVEC, immunofluorescence, MLSMR starter and 10KST1 sets (AID 487;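 active means visually confirmed hit in the image check and inhibition above 20%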;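 on inhibition: signal is fraction of cell area covered by stained E-selectin grains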;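 on nuclei count: 100% = median nuclei count of all wells on the same plate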). Conditions: HUVEC TNFalpha-induced E-selectin immunofluorescence imaging, at 2 µM; inhibition: stronger effect = higher value; nuclei count: measured here: cell number, toxicity.
Assay [3] is described as follows: DUSP6 inhibitors restoring Erk phosphorylation by chemical complementation, primary imaging in DUSP6-transfected HeLa (AID 609;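 active means compounds giving at least 50% inhibition in the cell-based MKP-3 phosphatase rescue imaging test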;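 on inhibition: phospho-Erk level distribution per well compared with pooled transfected vehicle control wells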). Conditions: HeLa MKP-3 transfected, phospho-Erk imaging KS statistic, at 10 µM.
Assay [4] addresses Dual specificity protein phosphatase 6 (Homo sapiens) (UniProt Q16828). The assay is described as above. Conditions: HeLa MKP-3 transfected, phospho-Erk imaging KS statistic, at 10 µM, stronger effect = higher value.
The target in assay [5] is Voltage-gated potassium channel subunit beta-2 (Rattus norvegicus) (UniProt P62483). Nature of the assay: KvBeta enzyme negative modulators, primary screen, biochemical, NADPH fluorescence (AID 622;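 active means fluorescence slope higher than the sample average by over 3 SD, cut at about -0.22 in these data, passing the limit was not always enough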;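 further: slope of raw intensity against log time taken from 70 to 1610 s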). Conditions: recombinant KvBeta, 4-cyanobenzaldehyde reduction, at 10 µM, stronger effect = higher value.
Voltage-gated potassium channel subunit beta-2 (Rattus norvegicus), sequence (P62483 whole entry, looked up): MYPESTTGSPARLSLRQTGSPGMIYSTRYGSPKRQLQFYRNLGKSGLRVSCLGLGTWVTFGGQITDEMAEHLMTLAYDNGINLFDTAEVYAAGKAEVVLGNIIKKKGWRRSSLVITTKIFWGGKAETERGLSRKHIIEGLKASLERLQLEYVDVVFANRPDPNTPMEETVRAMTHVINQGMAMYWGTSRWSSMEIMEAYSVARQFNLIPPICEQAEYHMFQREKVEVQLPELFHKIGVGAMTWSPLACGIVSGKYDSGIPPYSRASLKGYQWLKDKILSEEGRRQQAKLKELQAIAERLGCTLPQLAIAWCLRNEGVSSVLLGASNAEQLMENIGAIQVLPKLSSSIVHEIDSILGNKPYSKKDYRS
Assay [6] shares this target. Nature of the assay: KvBeta positive modulators, primary screen, biochemical, NADPH fluorescence (AID 623;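 active means NADPH fluorescence slope more negative than the mean of all samples by about 3 SD, 99.7% confidence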;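 further: fluorescence intensity change per second fitted from 20 to 320 s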). Conditions: Recombinant KvBeta, NADPH fluorescence decrease slope, 10 min; at 10 µM; stronger effect = lower value.
Assay [7] deals with Alpha-2C adrenergic receptor (Homo sapiens) (UniProt P18825). Nature of the assay: modulators of alpha2C/GIRK thallium flux, primary screen, cell-based, HEK293 alpha2C/GIRK1/2 (AID 624;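 active means fluorescence slope after compound addition differing from the mean of all screened samples at 99.7% confidence, in either direction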;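 further: slope of fluorescence ratio to pre-addition baseline per second over 15 to 24 s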). Conditions: thallium flux BTC fluorescence, at 10 µM, actives lie on both sides.
Alpha-2C adrenergic receptor (Homo sapiens), sequence (P18825 whole entry, looked up): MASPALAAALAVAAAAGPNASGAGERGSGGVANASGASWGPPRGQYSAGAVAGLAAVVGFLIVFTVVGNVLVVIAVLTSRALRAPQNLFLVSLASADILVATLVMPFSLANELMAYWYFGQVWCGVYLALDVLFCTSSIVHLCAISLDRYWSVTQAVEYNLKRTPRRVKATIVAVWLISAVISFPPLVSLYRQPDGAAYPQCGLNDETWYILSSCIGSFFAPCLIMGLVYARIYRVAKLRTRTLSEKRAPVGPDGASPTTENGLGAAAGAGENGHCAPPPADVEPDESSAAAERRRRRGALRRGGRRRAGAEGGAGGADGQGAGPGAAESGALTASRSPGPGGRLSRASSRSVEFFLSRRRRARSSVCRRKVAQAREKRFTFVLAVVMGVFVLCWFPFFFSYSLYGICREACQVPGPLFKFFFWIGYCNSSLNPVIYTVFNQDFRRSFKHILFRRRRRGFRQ
A short description of assay [8]: inhibitors of larval lipid processing in zebrafish, primary screen, whole organism, PED6 fluorescence, gall bladder and intestine (AID 686).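 Further: larvae 5 to 7 days old with five fish per well; signal comes from phospholipase A2 cleavage of quenched PED6 carried via bile; overnight exposure to compound and PED6 before scoring.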 Conditions: Zebrafish larvae PED6 lipid processing, fluorescence scoring. Put shortly:
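Also added: quenched phospholipase substrate PED6, 100 nM final, ingested by larvae; System: zebrafish larvae, 5-7 d; Quantity: 5 larvae per well; Compound: 20 µM single dose; Schedule: overnight compound and PED6 incubation; Read-out: visual per-well fluorescence inhibition score; Measured by: By-eye fluorescence microscopy; Medium: E3.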

The nature of assay [9]: inhibitors of Chlamydomonas gravitaxis, primary screen, whole organism, Chlamydomonas reinhardtii, WT vs cilia-less mutant, absorbance, 96-well (AID 463189;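 active means inhibition at or above 50% relative to wild type and mutant plate controls; inactive means inhibition below 50%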;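 further: 0% = wild type cc124 cells in DMSO and 100% = ciliumless bld1 mutant cells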). Conditions: OD600 absorbance, 2 days, at 10 µM, stronger effect = higher value.
Assay [10] deals with Muscarinic acetylcholine receptor M4 (Homo sapiens) (UniProt P08173). Nature of the assay: compounds altering M4/GIRK thallium flux, either direction, primary screen, M4 allosteric agonist project, cell-based, HEK293 M4/GIRK, BTC-AM (AID 625;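 active means fluorescence slope after compound addition differing from the mean of all tested samples at 99.7% confidence, mostly higher but some lower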;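 further: thallium influx through GIRK channels coupled to M4 in HEK293 cells with BTC-AM dye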). Conditions: at 10 µM, actives lie on both sides. Put shortly: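 assay system = HEK293 cells with M4 receptor and GIRK channels | medium = pH 7.3 thallium assay buffer | doses = 10 µM final, single point | timing = cells overnight at 37 °C, BTC-AM loading 1 h, reads 2 min total | signal = BTC-AM fluorescence, 1 Hz kinetic reads | read-out = post-addition slope, 15–24 s, of baseline-normalized fluorescence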
Muscarinic acetylcholine receptor M4 (Homo sapiens), sequence (P08173 whole entry, looked up): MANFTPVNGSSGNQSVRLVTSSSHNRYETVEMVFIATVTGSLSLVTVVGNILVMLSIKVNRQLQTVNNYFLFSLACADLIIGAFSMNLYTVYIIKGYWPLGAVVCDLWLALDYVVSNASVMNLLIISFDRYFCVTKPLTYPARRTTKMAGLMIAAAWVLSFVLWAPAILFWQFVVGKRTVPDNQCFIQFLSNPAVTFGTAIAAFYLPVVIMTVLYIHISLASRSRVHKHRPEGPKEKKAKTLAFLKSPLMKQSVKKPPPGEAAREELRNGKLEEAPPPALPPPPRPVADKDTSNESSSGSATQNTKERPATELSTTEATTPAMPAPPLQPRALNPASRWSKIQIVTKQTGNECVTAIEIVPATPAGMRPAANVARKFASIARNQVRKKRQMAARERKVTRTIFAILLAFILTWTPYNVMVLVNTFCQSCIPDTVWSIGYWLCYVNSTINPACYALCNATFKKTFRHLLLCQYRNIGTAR

Where [11] appears, read: measured here: cell density z-score.
Where [12] appears, read: measured here: nuclear c-Myc green intensity z-score.
The mark [13] stands for this setting: measured here: nuclear pErk red intensity z-score, stronger effect = higher value.

Dual specificity protein phosphatase 6 (Homo sapiens), sequence (Q16828 whole entry, looked up): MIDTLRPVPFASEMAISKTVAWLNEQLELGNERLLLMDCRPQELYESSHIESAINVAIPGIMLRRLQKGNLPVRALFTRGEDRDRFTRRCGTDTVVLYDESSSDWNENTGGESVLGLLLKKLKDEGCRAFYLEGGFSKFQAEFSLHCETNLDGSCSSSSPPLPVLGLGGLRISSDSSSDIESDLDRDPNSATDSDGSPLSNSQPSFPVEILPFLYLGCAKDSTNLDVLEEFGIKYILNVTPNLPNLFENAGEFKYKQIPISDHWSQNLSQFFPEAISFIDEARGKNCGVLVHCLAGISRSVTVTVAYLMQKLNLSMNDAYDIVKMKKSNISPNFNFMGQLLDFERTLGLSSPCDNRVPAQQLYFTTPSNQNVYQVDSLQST

With `COCCOC(=O)c1c(N)n(Cc2ccco2)c2nc3ccccc3nc12`, the cell count in [1] stood at 431. Moreover, the inhibition in [1] was -13% (inactive); in assay [2] it was -107% (inactive); in assay [4], 0.671% (inactive); in assay [9] it was 15% (inactive). In assay [2], the nuclei count was found to be 162%. The z-score is 0.196 in assay [3] (setting [11]), -0.0973 in assay [3] (setting [12]) and 1.79 in assay [3] (setting [13]). Moreover, in assay [5], the fluorescence slope was -0.0308 (inactive). Also, in [6], the NADPH fluorescence slope was -7.2e-06 (inactive). Also, the slope in assay [7] was 0.00535 (inactive). For the same molecule, in assay [8], the result was inactive.

`CCOc1ccccc1-n1c(O)c(C=Nc2c(C)n(C)n(-c3ccccc3)c2=O)c(=O)[nH]c1=O` had a cell count in assay [1] of 629. In addition, the inhibition in assay [1] was -13.3% (inactive); in assay [2], -48.3% (inactive); in assay [4], 22.7% (inactive); in [9], 0.366% (inactive). The molecule further came in with a nuclei count in [2] of 148%. In addition, the figures for the z-score in assay [3] (setting [11]), in assay [3] (setting [12]) and in assay [3] (setting [13]) were 1.53, -0.137 and 0.143, respectively. Further, the fluorescence slope in assay [5] was -0.432 (inactive). Also, the NADPH fluorescence slope in assay [6] was -4.9e-06 (inactive). Also, the slope in assay [7] is 0.00796 (inactive). Moreover, in [8], the call was inactive.

Molecule `CC(=O)OC1(c2ccc(C)cc2)CN2CCC1c1ccccc12` (centres undefined) came in with a cell count in [1] of 554. Besides, the inhibition in assay [1] is -10% (inactive); in assay [2], -198% (inactive); in [4], 25.8% (inactive); in assay [9], 18.7% (inactive). This molecule also displayed a nuclei count in [2] of 145%. Moreover, the z-score amounted to 0.866 in [3] (setting [11]), 0.595 in assay [3] (setting [12]) and 0.108 in assay [3] (setting [13]). Besides, the fluorescence slope in assay [5] is -0.502 (inactive). Also, in [6], the NADPH fluorescence slope is -6.1e-05 (inactive). Moreover, in [7], the slope was 0.00515 (inactive). The result in [8] was inactive.

On to `CCOC(=O)C1=C(C)OC(N)=C(C(=O)OCC)[C@@]12C(=O)N(CC(N)=O)c1ccccc12`, for which the cell count in assay [1] amounted to 465. Also, the inhibition in assay [1] is -6.3% (inactive); in assay [2] it was -219% (inactive); in assay [4] it was -0.624% (inactive); in assay [9], 5.83% (inactive). Moreover, the nuclei count in [2] was determined as 186%. The values for the z-score in assay [3] (setting [11]), in [3] (setting [12]) and in assay [3] (setting [13]) were -0.479, -0.527 and -0.153, respectively. For the same molecule, the fluorescence slope in assay [5] is -0.445 (inactive); in assay [10], 0.00512 (inactive). Moreover, in assay [6], the NADPH fluorescence slope was -5.7e-05 (inactive). The molecule was classed as inactive in assay [8].

For `CN1CCc2nc3sc(C#N)c(N)c3c(-c3cccs3)c2C1`, in assay [1], the cell count stood at 596. In addition, the inhibition is -16.8% (inactive) in assay [1], -65% (inactive) in [2], 6.51% (inactive) in [4] and -2.74% (inactive) in assay [9]. In [2], the nuclei count was 165%. Besides, the z-score was 0.586 in assay [3] (setting [11]), -0.275 in assay [3] (setting [12]) and 0.463 in [3] (setting [13]). Further, in assay [5], the fluorescence slope was -0.362 (inactive). Further, the NADPH fluorescence slope in assay [6] is -6e-05 (inactive). The slope in assay [7] is 0.00412 (inactive). The call in assay [8] was inactive.

In the case of `CCCCn1c(O)c(C=NCCN2CCCCC2)c(=O)[nH]c1=O`, in assay [1], the cell count is 430. In addition, the inhibition in assay [1] is 0.6% (inactive); in assay [2] it was 17.7% (inactive); in assay [4], -4.7% (inactive); in assay [9], 3.56% (inactive). The molecule further gave a nuclei count in assay [2] of 87.8%. Besides, the z-score is 0.907 in assay [3] (setting [11]), -2.11 in assay [3] (setting [12]) and -0.0585 in [3] (setting [13]). For the same molecule, in [5], the fluorescence slope was -0.489 (inactive). Besides, the NADPH fluorescence slope in assay [6] is 9.8e-06 (inactive). In addition, the slope in [7] was 0.00621 (inactive). Moreover, in [8], the result was inactive.

In assay [1], `CC1(C)CC(n2[nH]c(=O)c3c2NC(=O)CSC3c2ccccc2)CCO1` (centres undefined) displayed a cell count of 532. In addition, the inhibition in [1] was 10.5% (inactive); in assay [2], -152% (inactive); in assay [4] it was 1.75% (inactive); in assay [9], -16.8% (inactive). This molecule displayed a nuclei count in assay [2] of 128%. Moreover, the z-score was -0.163 in [3] (setting [11]), 0.684 in assay [3] (setting [12]) and -0.467 in assay [3] (setting [13]). For the same molecule, in assay [5], the fluorescence slope was -0.501 (inactive). In addition, the NADPH fluorescence slope in assay [6] is -2.3e-05 (inactive). In assay [7], the slope is 0.00596 (inactive). Moreover, the molecule was called inactive in assay [8].

In the case of `CCCCC1(CN2CCCC2=O)C(=O)NC(=O)NC1=O`, the cell count in assay [1] was 325. For the same molecule, the inhibition is -24.8% (inactive) in assay [1], -135% (inactive) in assay [2], 3.5% (inactive) in assay [4] and 32.8% (inactive) in [9]. The nuclei count in assay [2] came to 118%. Also, the figures for the z-score in assay [3] (setting [11]), in assay [3] (setting [12]) and in assay [3] (setting [13]) were 0.342, -1.01 and -1.02, respectively. Also, the fluorescence slope in assay [5] is -0.467 (inactive). The NADPH fluorescence slope in assay [6] was 1.5e-05 (inactive). Further, the slope in assay [7] was 0.00649 (inactive). In addition, the molecule was classed as inactive in assay [8].

With `COc1ccc(Cn2c(O)c(C=NCCCn3ccnc3)c(=O)[nH]c2=O)cc1`, the cell count in assay [1] was 466. The inhibition in assay [1] is -0.7% (inactive); in [2], 54% (inactive); in assay [4] it was 4.25% (inactive); in assay [9], -4.22% (inactive). This molecule showed a nuclei count in [2] of 81.9%. Besides, the z-score in assay [3] (setting [11]) is -1.17; in assay [3] (setting [12]), 0.328; in assay [3] (setting [13]), 0.929. In assay [5], the fluorescence slope is -0.443 (inactive). Also, the NADPH fluorescence slope in [6] was -1.5e-05 (inactive). For the same molecule, the slope in assay [7] was 0.00461 (inactive). For the same molecule, the result in assay [8] was inactive.

In assay [1], `CC(C)OC(=O)c1c(N)n(Cc2ccco2)c2nc3ccccc3nc12` displayed a cell count of 337. The inhibition in assay [1] is -5.5% (inactive); in assay [2], -136% (inactive); in assay [4], -4.7% (inactive); in [9], 1.76% (inactive). Moreover, the nuclei count in assay [2] was 108%. The z-score was -1.01 in [3] (setting [11]), 1.4 in [3] (setting [12]) and -1.07 in assay [3] (setting [13]). The fluorescence slope in [5] was -0.101 (inactive). In assay [6], the NADPH fluorescence slope was 1e-05 (inactive). Also, the slope in assay [7] is 0.00512 (inactive). The molecule was classed as inactive in assay [8].

Consider `C/C(Cl)=C/CC1(CN2CCCC2=O)C(=O)NC(=O)NC1=O`, for which the cell count in [1] worked out at 584. Further, the inhibition in [1] was -2.5% (inactive); in [2], -26.8% (inactive); in [4], -3.98% (inactive); in assay [9], -13.6% (inactive). In [2], this molecule came in with a nuclei count of 102%. Besides, the z-score is -1.18 in [3] (setting [11]), 1.93 in [3] (setting [12]) and 0.656 in assay [3] (setting [13]). The fluorescence slope in assay [5] was -0.484 (inactive). Moreover, the NADPH fluorescence slope in assay [6] is -0.000274 (inactive). In assay [7], the slope was 0.00947 (inactive). The molecule was called inactive in assay [8].

In turn, `CCCCCCn1c(O)c(C(C)=NC)c(=O)[nH]c1=O` returned a cell count in assay [1] of 556. For the same molecule, the inhibition in [1] was -6.2% (inactive); in [2], -77.6% (inactive); in assay [4], -0.608% (inactive); in assay [9] it was -6.02% (inactive). The nuclei count in assay [2] was found to be 162%. Further, the z-score in assay [3] (setting [11]) is 0.993; in assay [3] (setting [12]), -1.06; in assay [3] (setting [13]), 1.3. In assay [5], the fluorescence slope was -0.503 (inactive). Moreover, in assay [6], the NADPH fluorescence slope is -6.1e-05 (inactive). Besides, the slope in assay [7] was 0.00581 (inactive). Moreover, the outcome in assay [8] was inactive.

`CCOCCN1CCC(OC(C)=O)C(C)C1` (centres undefined): in [1], the cell count is 461. Besides, the inhibition in [1] is -0.9% (inactive); in assay [2] it was -83.1% (inactive); in assay [4], -6.86% (inactive); in assay [9], -15.8% (inactive). The same molecule gave a nuclei count in assay [2] of 115%. For the same molecule, the z-score in assay [3] (setting [11]) was -0.179; in assay [3] (setting [12]), -1.35; in [3] (setting [13]), -0.74. Moreover, the fluorescence slope in assay [5] was -0.51 (inactive). In addition, the NADPH fluorescence slope in assay [6] was -0.000103 (inactive). For the same molecule, in [7], the slope was 0.00675 (inactive). Also, in assay [8], the molecule was called inactive.
